Tests used:
MDA-MB-231 = experiment: Cytotoxicity against human MDA-MB-231 cells assessed as reduction in cell viability incubated for 72 hrs by CCK-8 assay; format: functional, cell-based; settings: MDA-MB-231, 72 h
How it was run: (§1)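 Exponentially growing human tumour cells were exposed for 72 h to compounds formulated in DMSO solution. Cell survival was read by the CCK-8 method, and IC50 values were taken from the dose–response curves.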

A549 = experiment: Cytotoxicity against human A549 cells assessed as reduction in cell viability incubated for 72 hrs by CCK-8 assay; format: functional, cell-based; settings: A549, 72 h; how it was run: as §1
[1] = Cytotoxicity against human drug-resistant A549/T cells assessed as reduction in cell viability incubated for 72 hrs by CCK-8 assay; format: functional, cell-based; settings: A549, 72 h; how it was run: as §1
[2] = Potency index, ratio of paclitaxel IC50 to compound IC50 for cytotoxicity against drug-resistant human A549/T cells assessed as reduction in cell viability incubated for 72 hrs by CCK-8 assay; format: functional

SMILES | IC50 (MDA-MB-231) | IC50 (A549) | IC50 [1] | Ratio [2]
CC(=O)O[C@H]1C[C@H]2OC[C@@]2(OC(C)=O)[C@H]2[C@H](OC(=O)c3ccccc3)C3C[C@H](OC(=O)[C@H](O)[C@@H](NC(=O)c4ccc(F)cc4)c4ccccc4)C(C)=C([C@H]4OC(=O)O[C@@H]4[C@]12C)C3(C)C (some centres undefined) | 0.209 µM | 0.133 µM | 1.03 µM | –
CC(=O)O[C@H]1C[C@H]2OC[C@@]2(OC(C)=O)[C@H]2[C@H](OC(=O)c3ccccc3)C3C[C@H](OC(=O)[C@H](O)[C@@H](NC(=O)c4ccccc4)c4ccccc4)C(C)=C([C@H]4OC(=O)O[C@@H]4[C@]12C)C3(C)C (some centres undefined) | 0.124 µM | 0.022 µM | 0.229 µM | 7
CC(=O)O[C@H]1C[C@H]2OC[C@@]2(OC(C)=O)[C@H]2[C@H](OC(=O)c3ccccc3)C3C[C@H](OC(=O)[C@H](O)[C@@H](NC(=O)c4cccc(Br)c4)c4ccccc4)C(C)=C([C@H]4OC(=O)O[C@@H]4[C@]12C)C3(C)C (some centres undefined) | 2.02 µM | 0.329 µM | 2.89 µM | –
CC(=O)O[C@H]1C[C@H]2OC[C@@]2(OC(C)=O)[C@H]2[C@H](OC(=O)c3ccccc3)C3C[C@H](OC(=O)[C@H](O)[C@@H](NC(=O)c4cccc(F)c4)c4ccccc4)C(C)=C([C@H]4OC(=O)O[C@@H]4[C@]12C)C3(C)C (some centres undefined) | 0.183 µM | 0.068 µM | 2.34 µM | –
COc1cccc(C(=O)N[C@@H](c2ccccc2)[C@@H](O)C(=O)O[C@H]2CC3[C@@H](OC(=O)c4ccccc4)[C@@H]4[C@]5(OC(C)=O)CO[C@@H]5C[C@H](OC(C)=O)[C@@]4(C)[C@H]4OC(=O)O[C@@H]4C(=C2C)C3(C)C)c1 (some centres undefined) | 0.068 µM | 0.069 µM | 3.02 µM | –
CC(=O)O[C@H]1C[C@H]2OC[C@@]2(OC(C)=O)[C@H]2[C@H](OC(=O)c3ccccc3)C3C[C@H](OC(=O)[C@H](O)[C@@H](NC(=O)c4ccccc4F)c4ccccc4)C(C)=C([C@H]4OC(=O)O[C@@H]4[C@]12C)C3(C)C (some centres undefined) | 0.182 µM | 0.115 µM | 4.9 µM | –
CC(=O)O[C@H]1C(=O)[C@@]2(C)[C@H]([C@H](OC(=O)c3ccccc3)[C@]3(O)C[C@H](OC(=O)[C@H](O)[C@@H](NC(=O)c4ccccc4)c4ccccc4)C(C)=C1C3(C)C)[C@]1(OC(C)=O)CO[C@@H]1C[C@@H]2O [PACLITAXEL] | 0.02 µM | 0.013 µM | 1.58 µM | –
CC(=O)O[C@H]1C[C@H]2OC[C@@]2(OC(C)=O)[C@H]2[C@H](OC(=O)c3ccccc3)C3C[C@H](OC(=O)[C@H](O)[C@@H](NC(=O)c4ccc(C)cc4)c4ccccc4)C(C)=C([C@H]4OC(=O)O[C@@H]4[C@]12C)C3(C)C (some centres undefined) | 0.119 µM | 0.062 µM | 0.229 µM | 7
CC(=O)O[C@H]1C[C@H]2OC[C@@]2(OC(C)=O)[C@H]2[C@H](OC(=O)c3ccccc3)C3C[C@H](OC(=O)[C@H](O)[C@@H](NC(=O)c4ccc(F)c(F)c4)c4ccccc4)C(C)=C([C@H]4OC(=O)O[C@@H]4[C@]12C)C3(C)C (some centres undefined) | 1.95 µM | 0.408 µM | 2.89 µM | –

From ChEMBL document CHEMBL4665862, “Synthesis and biological activity of C-7, C-9 and C-10 modified taxane analogues from 1-deoxybaccatin VI” (Bioorg Med Chem, 2020)
